Compound activity from PubChem BioAssay.
NS3 helicase inh: inhibitors of Hepatitis C virus NS3 helicase; NS3 helicase DNA unwinding, Cy5 molecular beacon fluorescence; inhibition, % at 10.9 µM; 290,000 tested, 0.56% active; AID 1800;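 active = inhibition above the mean of all tested compounds plus 3 SD, set per campaign, cut at about 35% in these data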
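Measured by: Cy5 fluorescence, 0 and 60 min reads / Assay system: NS3 helicase fragment of HCV / Control set: low DMSO, high thioflavine S at 110 µM / Times: 1 h reaction at 25 °C, ATP-initiated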
DSG3 Ab inh: blocks pemphigus antibody binding to human desmoglein-3 | P32926 | DSG3-coupled beads, scFv-anti-DSG3-GFP binding, flow cytometry; hits give low values | binding (percent of control), % at 10 µM | 310,000 tested, 0.48% active;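 active = binding more than 3 SD below its plate's average and above zero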;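 note: hits lower antibody fragment binding to DSG3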
DNMT1 inh: blocks human DNA methyltransferase DNMT1. P26358. DNMT1 molecular beacon, Hinp1I cleavage, fluorescence. inhibition (reported as % activation of signal), % at 10 µM. 360,000 tested, 0.83% active; in the data active = inhibition above about 50%
MBD2 DNA inh: blocks human MBD2 binding to methylated DNA | Q9UBB5 | TR-FRET, MBD2 binding to methylated oligonucleotide | inhibition, % at 4.4 µM | 370,000 tested, 0.31% active; in the data active = inhibition above about 13%
Target sequence (Q9UBB5 whole entry, looked up): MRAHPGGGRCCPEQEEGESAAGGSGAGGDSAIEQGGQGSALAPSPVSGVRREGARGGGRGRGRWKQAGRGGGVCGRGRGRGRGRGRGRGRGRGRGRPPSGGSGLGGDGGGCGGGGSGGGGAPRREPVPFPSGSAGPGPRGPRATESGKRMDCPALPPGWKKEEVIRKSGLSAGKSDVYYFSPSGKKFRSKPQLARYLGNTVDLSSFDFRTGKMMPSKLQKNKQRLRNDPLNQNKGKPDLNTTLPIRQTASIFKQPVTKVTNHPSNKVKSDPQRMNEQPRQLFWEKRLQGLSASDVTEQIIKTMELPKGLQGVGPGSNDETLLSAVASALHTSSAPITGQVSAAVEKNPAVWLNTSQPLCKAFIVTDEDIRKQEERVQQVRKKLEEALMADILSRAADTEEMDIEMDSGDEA
SUMO1 PPI mod: SUMO1-SIM interaction modulation; P63165; SUMO1 binding to a labelled peptide, TR-FRET, 1 h; inhibition, % at 20 µM; 360,000 tested, 0.33% active; AID 602429; in the data active = inhibition above about 37%
UHRF1 binding: UHRF1 methyl-DNA binding inhibition. UHRF1 binding to methylated oligo, TR-FRET. 370,000 tested, 0.75% active. inhibition, % at 4.4 µM. AID 687016. Q96T88; in the data active = inhibition above about 21%;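 note: UHRF1 SRA domain binding a hemimethylated CpG hairpin DNA probe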
Numbers stand for hits; - = inactive; . = no result shown; ! = not active in a repeat. Only some compounds are listed: those with a hit (about 2.5% of all), similar ones and a draw of the others.

SMILES	NS3 helicase inh	DSG3 Ab inh	DNMT1 inh	MBD2 DNA inh	SUMO1 PPI mod	UHRF1 binding
CCOc1ccc(N2CC(C(=O)Nc3ccc(N4CCOCC4)cc3)CC2=O)cc1 (stereo not given)	-	-10	-	-	-	-
O=C(CSc1nc(-c2ccccc2)c(-c2ccccc2)o1)N1CCOCC1	-	.	-	-	-	92
CSc1nnc2c(n1)c(C)nn2-c1cccc(C)c1	-	86	-	-	-	-
O=C1CC(c2ccco2)CC(O)=C1C=Nc1ccc(Br)cc1 (stereo not given)	-	-	-	-	-	-
Cc1ccccc1-n1sc2cc(F)ccc2c1=O	-	68.7	-	-	-	-
COc1cccc(-c2nc(CS(=O)CC(=O)NC3CCCCC3)c(C)o2)c1 (stereo not given)	-	55.4	-	-	-	-
O=C(CN1C(=O)NC2(CCCC2)C1=O)Nc1cc(Cl)ccc1Oc1ccccc1	.	-	-	-	40	-
CCOC(=O)CC1C(=O)NCCN1S(=O)(=O)c1ccc(C)cc1 (stereo not given)	-	-	-	-	-	-
CCN(CC)C(=O)c1cccc(-c2csc(C(C)(O)c3ccccc3)n2)c1 (stereo not given)	.	.	-	-	-	-
Cc1nn(-c2ccccc2)c(C)c1NC(=O)COC(=O)c1ccc(O)cc1O	-	.	-	-	-	-
NC1=C(Cl)C(=O)c2ccc(S(N)(=O)=O)cc2C1=O	.	-	79.8	-	-	-
Cc1ccc(/C=C2\SC(=S)N(C3CCS(=O)(=O)C3)C2=O)cc1 (stereo not given)	-	-	-	-	-	-
COc1ccc(OC(=O)c2c(C)nn(-c3ccccc3)c2C)cc1	-	.	-	-	-	-
CC(C)c1ccc(CNc2nc3nc4c(c(=O)n3[nH]2)CCC4)cc1	-	-	-	-	-	-
O=C(COC(=O)c1c2c(nc3ccccc13)/C(=C/c1cccc([N+](=O)[O-])c1)CCC2)NC1CCS(=O)(=O)C1 (stereo not given)	-	-	-	-	-	-
COC(=O)c1ccc(CNC(=O)COC(=O)/C=C/c2cc(OC)c(OC)c(OC)c2)cc1	.	60.8	-	-	-	-
CCCCNC(=O)Nc1nc2ccc(CC)cc2s1	-	106.5	-	-	-	-
O=C(CCC(=O)N(CC(=O)NC1CCCCC1)Cc1cccs1)Nc1nccs1	-	-	-	-	-	-
CC1CCCC(C)N1/N=C/c1ccc(N(C)C)cc1 (stereo not given)	-	-	-	-	-	24
CCCCS(=O)CC(CS(=O)CCCC)OC(=O)c1ccc(C)cc1 (stereo not given)	-	45	-	-	-	-
CN1CCN(C(=O)c2ccc3c(=O)n(CCc4ccccc4)c(=S)[nH]c3c2)CC1	-	-	-	-	41.1	-
NS(=O)(=O)c1ccc(-c2ccc(/C=N/NC(=O)c3ccc([N+](=O)[O-])cc3)o2)cc1	-	75	-	-	-	-
CN1C(=O)CC(c2ccccc2)CC1=O	.	-	-	-	-	-
Cc1ccc(C(=O)OCC(=O)N2CCCCCC2)c(O)c1	.	-	-	-	-	29
COc1ccc(-c2nnc(-c3cc4ccccc4oc3=O)o2)cc1	-	-	-	-	-	-
SMILES	NS3 helicase inh	DSG3 Ab inh	DNMT1 inh	MBD2 DNA inh	SUMO1 PPI mod	UHRF1 binding
COc1ccc(Br)cc1C(=O)Nc1ccc(N2CCCC2)cc1	-	-	-	-	-	-
Cc1ccc(S(=O)(=O)NCCNC(=O)C2CCCNC2=O)cc1 (stereo not given)	-	-	-	-	-	21
Cc1nc(-c2ccccc2)sc1-c1nc(-c2ccncc2)ncc1S(=O)(=O)c1ccccc1	-	.	-	-	47.3	-
Cc1cc(C)cc(OCC(=O)OCC(=O)NCCC2=CCCCC2)c1	-	-9.8	-	-	-	-
O=C(COc1ccc2c(-c3ccccc3)cc(=O)oc2c1)N[C@@H](Cc1c[nH]c2ccc(O)cc12)C(=O)O	-	-	-	-	-	-
Cc1ccc(Cn2nc(C)c(NC(=O)CSc3nc4c(c(C(F)(F)F)n3)CCc3ccccc3-4)c2C)cc1	-	-	-	-	-	-
Cc1cccc2sc(N(CCCN(C)C)C(=O)c3ccc(C(=O)c4ccccc4)cc3)nc12	-	-	-	-	-	34!
CC(C)(C)OC(=O)N1CCC(CNC(=O)c2cccs2)CC1	-	-	-	-	-	-
CC1(c2ccc(O)cc2)NC(=O)N(c2ccccc2)N1 (stereo not given)	-	-	-	-	-	24
COc1ccc(CN2C[C@H]3CCCN3c3cc(Br)ccc3S2(=O)=O)cc1	.	-	-	.	-	.
